# Test results as given in ChEMBL document CHEMBL1135742, “Modification of the structure of a metallopeptide: synthesis and biological evaluation of (111)In-labeled DOTA-conjugated rhenium-cyclized alpha-MSH analogues” (J Med Chem, 2002).
# Legend:
# Type in all cases: functional, organism-based
# Mus musculus [1] = species on record: Mus musculus; experiment: Radioactivity uptake in the pancreas was expressed as a percentage of the injected radioactive dose per gram of tissue (% ID/g) in B16/F1 Murine Melanoma-Bearing C57 Mice at 0.5 h
# How it was run: (§1)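 C57 BL/6 female mice (7–8 weeks) carried B16/F1 tumours from 1×10^6 cells given s.c. in the right flank; tumours were ~500 mg at 9–10 days. Each mouse received […] of HPLC-purified, neutralized 111In-DOTA peptide via the tail vein. Mice were killed at 0.5, 2, 4 or 24 h pi. Tissues were weighed and γ-counted, expressed as % ID/g; ratios were tumor/tissue % ID/g.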
# Mus musculus [2] = species on record: Mus musculus; experiment: Radioactivity uptake in the pancreas was expressed as a percentage of the injected radioactive dose per gram of tissue (% ID/g) in B16/F1 Murine Melanoma-Bearing C57 Mice at 2 h; how it was run: as §1
# Mus musculus [3] = species on record: Mus musculus; experiment: Radioactivity uptake in the pancreas was expressed as a percentage of the injected radioactive dose per gram of tissue (% ID/g) in B16/F1 Murine Melanoma-Bearing C57 Mice at 24 h; how it was run: as §1
# Mus musculus [4] = species on record: Mus musculus; experiment: Radioactivity uptake in the pancreas was expressed as a percentage of the injected radioactive dose per gram of tissue (% ID/g) in B16/F1 Murine Melanoma-Bearing C57 Mice at 4 h; how it was run: as §1
# Mus musculus [5] = species on record: Mus musculus; experiment: Radioactivity uptake in the spleen was expressed as a percentage of the injected radioactive dose per gram of tissue (% ID/g) in B16/F1 Murine Melanoma-Bearing C57 Mice at 2 h; how it was run: as §1
# Mus musculus [6] = species on record: Mus musculus; experiment: Radioactivity uptake in the spleen was expressed as a percentage of the injected radioactive dose per gram of tissue (% ID/g) in B16/F1 Murine Melanoma-Bearing C57 Mice at 24 h; how it was run: as §1
# Mus musculus [7] = species on record: Mus musculus; experiment: Radioactivity uptake in the tumor was expressed as a percentage of the injected radioactive dose per gram of tissue (% ID/g) in B16/F1 Murine Melanoma-Bearing C57 Mice at 2 h; how it was run: as §1
# Mus musculus [8] = species on record: Mus musculus; experiment: Radioactivity uptake in the blood was expressed as a percentage of the injected radioactive dose per gram of tissue (% ID/g) in B16/F1 Murine Melanoma-Bearing C57 Mice at 0.5 h; how it was run: as §1
# Mus musculus [9] = species on record: Mus musculus; experiment: Radioactivity uptake in the blood was expressed as a percentage of the injected radioactive dose per gram of tissue (% ID/g) in B16/F1 Murine Melanoma-Bearing C57 Mice at 2 h; how it was run: as §1
# Mus musculus [10] = species on record: Mus musculus; experiment: Radioactivity uptake in the blood was expressed as a percentage of the injected radioactive dose per gram of tissue (% ID/g) in B16/F1 Murine Melanoma-Bearing C57 Mice at 24 h; how it was run: as §1
# Mus musculus [11] = species on record: Mus musculus; experiment: Radioactivity uptake in the blood was expressed as a percentage of the injected radioactive dose per gram of tissue (% ID/g) in B16/F1 Murine Melanoma-Bearing C57 Mice at 4 h; how it was run: as §1
# Mus musculus [12] = species on record: Mus musculus; experiment: Radioactivity uptake in the heart was expressed as a percentage of the injected radioactive dose per gram of tissue (% ID/g) in B16/F1 Murine Melanoma-Bearing C57 Mice at 0.5 h; how it was run: as §1
# Mus musculus [13] = species on record: Mus musculus; experiment: Radioactivity uptake in the heart was expressed as a percentage of the injected radioactive dose per gram of tissue (% ID/g) in B16/F1 Murine Melanoma-Bearing C57 Mice at 2 h; how it was run: as §1
# Mus musculus [14] = species on record: Mus musculus; experiment: Radioactivity uptake in the heart was expressed as a percentage of the injected radioactive dose per gram of tissue (% ID/g) in B16/F1 Murine Melanoma-Bearing C57 Mice at 24 h; how it was run: as §1
# Mus musculus [15] = species on record: Mus musculus; experiment: Radioactivity uptake in the heart was expressed as a percentage of the injected radioactive dose per gram of tissue (% ID/g) in B16/F1 Murine Melanoma-Bearing C57 Mice at 4 h; how it was run: as §1
# Mus musculus [16] = species on record: Mus musculus; experiment: Radioactivity uptake in the kidneys was expressed as a percentage of the injected radioactive dose per gram of tissue (% ID/g) in B16/F1 Murine Melanoma-Bearing C57 Mice at 0.5 h; details: Kidney; how it was run: as §1
# Mus musculus [17] = species on record: Mus musculus; experiment: Radioactivity uptake in the kidneys was expressed as a percentage of the injected radioactive dose per gram of tissue (% ID/g) in B16/F1 Murine Melanoma-Bearing C57 Mice at 2 h; details: Kidney; how it was run: as §1
# Mus musculus [18] = species on record: Mus musculus; experiment: Radioactivity uptake in the kidneys was expressed as a percentage of the injected radioactive dose per gram of tissue (% ID/g) in B16/F1 Murine Melanoma-Bearing C57 Mice at 24 h; details: Kidney; how it was run: as §1
# Mus musculus [19] = species on record: Mus musculus; experiment: Radioactivity uptake in the liver was expressed as a percentage of the injected radioactive dose per gram of tissue (% ID/g) in B16/F1 Murine Melanoma-Bearing C57 Mice at 24 h; how it was run: as §1
# Mus musculus [20] = species on record: Mus musculus; experiment: Radioactivity uptake in the lungs was expressed as a percentage of the injected radioactive dose per gram of tissue (% ID/g) in B16/F1 Murine Melanoma-Bearing C57 Mice at 0.5 h; details: Lung; how it was run: as §1
# Mus musculus [21] = species on record: Mus musculus; experiment: Radioactivity uptake in the lungs was expressed as a percentage of the injected radioactive dose per gram of tissue (% ID/g) in B16/F1 Murine Melanoma-Bearing C57 Mice at 2 h; details: Lung; how it was run: as §1
# Mus musculus [22] = species on record: Mus musculus; experiment: Radioactivity uptake in the lungs was expressed as a percentage of the injected radioactive dose per gram of tissue (% ID/g) in B16/F1 Murine Melanoma-Bearing C57 Mice at 24 h; details: Lung; how it was run: as §1
# Mus musculus [23] = species on record: Mus musculus; experiment: Radioactivity uptake in the muscle was expressed as a percentage of the injected radioactive dose per gram of tissue (% ID/g) in B16/F1 Murine Melanoma-Bearing C57 Mice at 0.5 h; how it was run: as §1
# Mus musculus [24] = species on record: Mus musculus; experiment: Uptake Ratio of Tumor/blood (each in % ID/g) in B16/F1 Murine Melanoma-Bearing C57 Mice at 2 h; how it was run: as §1
# Mus musculus [25] = species on record: Mus musculus; experiment: Uptake Ratio of Tumor/kidneys (each in % ID/g) in B16/F1 Murine Melanoma-Bearing C57 Mice at 0.5 h; details: Kidney; how it was run: as §1
# Mus musculus [26] = species on record: Mus musculus; experiment: Uptake Ratio of Tumor/liver (each in % ID/g) in B16/F1 Murine Melanoma-Bearing C57 Mice at 4 h; how it was run: as §1
# Mus musculus [27] = species on record: Mus musculus; experiment: Uptake Ratio of Tumor/lungs (each in % ID/g) in B16/F1 Murine Melanoma-Bearing C57 Mice at 0.5 h
# How it was run: (§2)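 Female C57 BL/6 mice, 7–8 weeks old, carried subcutaneous right-flank B16/F1 tumors from 1×10^6 cells and were used 9–10 days later at ~500 mg tumor weight. Each received […] of HPLC-purified, pH-neutralized ¹¹¹In-DOTA peptide by tail vein. Tumor and organs were excised at the stated time, weighed and γ-counted. Each tissue was taken as % ID/g, and tumor/normal-tissue ratios were formed from these values.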
# Mus musculus [28] = species on record: Mus musculus; experiment: Uptake Ratio of Tumor/muscle (each in % ID/g) in B16/F1 Murine Melanoma-Bearing C57 Mice at 0.5 h; details: Muscle tissue; how it was run: as §2
# Mus musculus [29] = species on record: Mus musculus; experiment: Uptake Ratio of Tumor/muscle (each in % ID/g) in B16/F1 Murine Melanoma-Bearing C57 Mice at 2 h; details: Muscle tissue; how it was run: as §2
# Mus musculus [30] = species on record: Mus musculus; experiment: Uptake Ratio of Tumor/muscle (each in % ID/g) in B16/F1 Murine Melanoma-Bearing C57 Mice at 4 h; details: Muscle tissue; how it was run: as §2
# Mus musculus [31] = species on record: Mus musculus; experiment: Uptake Ratio of Tumor/kidneys (each in % ID/g) in B16/F1 Murine Melanoma-Bearing C57 Mice at 4 h; details: Kidney; how it was run: as §1
# Mus musculus [32] = species on record: Mus musculus; experiment: Uptake Ratio of Tumor/liver (each in % ID/g) in B16/F1 Murine Melanoma-Bearing C57 Mice at 0.5 h; how it was run: as §1
substance,measurement,setting,value
DOTA-ReCCEHdFRWCRPV-NH2,ID/g,Mus musculus [1],0.41%
same,ID/g,Mus musculus [2],0.08%
same,ID/g,Mus musculus [3],0.081%
same,ID/g,Mus musculus [4],0.015%
same,ID/g,Mus musculus [5],0.27%
same,ID/g,Mus musculus [6],0.32%
same,ID/g,Mus musculus [7],17.3%
same,ID/g,Mus musculus [8],1.7%
same,ID/g,Mus musculus [9],0.21%
same,ID/g,Mus musculus [10],0.06%
same,ID/g,Mus musculus [11],0.085%
same,ID/g,Mus musculus [12],0.76%
same,ID/g,Mus musculus [13],0.07%
same,ID/g,Mus musculus [14],0.36%
same,ID/g,Mus musculus [15],0.054%
same,ID/g,Mus musculus [16],9.31%
same,ID/g,Mus musculus [17],8.72%
same,ID/g,Mus musculus [18],5.64%
same,ID/g,Mus musculus [19],0.32%
same,ID/g,Mus musculus [20],1.66%
same,ID/g,Mus musculus [21],0.3%
same,ID/g,Mus musculus [22],0.24%
same,ID/g,Mus musculus [23],0.39%
same,Uptake ratio,Mus musculus [24],93.7
same,Uptake ratio,Mus musculus [25],1.8
same,Uptake ratio,Mus musculus [26],60.2
same,Uptake ratio,Mus musculus [27],11.1
same,Uptake ratio,Mus musculus [28],47.4
same,Uptake ratio,Mus musculus [29],2100
same,Uptake ratio,Mus musculus [30],193
same,Uptake ratio,Mus musculus [31],2.5
same,Uptake ratio,Mus musculus [32],25.2
